Hits are enriched below; roughly 5.1% of the tested compounds scored in any of these assays.
APP 5'UTR act: activators of APP 5'UTR luciferase reporter, primary screen, SH-SY5Y cells; SH-SY5Y APP 5'UTR luciferase reporter, luminescence; zero percent = DMSO vehicle wells; activation, % at 2 µM; actives 1% (n = 190,000); AID 1276, 2008;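 active = activation above a set limit, based on mean plus 3 SD of controls, cut at about 140% in these data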
STAT3 blocker: IL-6 driven STAT3 reporter inhibitors, primary screen, U3A cells, luciferase, luminescence, MLSCN library; inhibition, % at 5.5 µM; actives 0.89% (n = 190,000); IL-6 STAT3-luciferase reporter; host cell line lacks STAT1;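 active = inhibition above the mean inhibition across all screened compounds plus 3 SD, cut at about 44% in these data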;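 also: 0% = DMSO only wells and 100% = 100 µM nifuroxazide control wells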
NF-kB expr up: activators of NF-kB expression in neurons, primary screen, cell-based, HTS. fold change at 12.5 µM. actives 1.6% (n = 190,000). human neuronal cells, NF-kB reporter expression; stronger effect = higher value; in the data active = fold change above about 3.3
STAT3 act: IL-6 driven STAT3 reporter potentiators, primary screen, U3A cells, luciferase, luminescence, MLSCN library; AID 871, 2007; IL-6 STAT3-luciferase reporter; 100% = signal with IL-6 EC80 alone; actives 0.91% (n = 190,000); activation (% of control), % at 5.6 µM;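 active = activation above the screen-wide mean of compound activation plus 3 SD, cut at about 130% in these data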;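 also: 0% = background luminescence of wells with medium and substrate only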
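Material: human U3A cells carrying STAT3-luciferase construct. Measured by: reporter luminescence signal. Timing: compound 1 h, then IL-6 6 h at 37 °C.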
STAT1 inh: STAT1 signaling inhibitors, primary screen, cell-based, HTS, luciferase reporter; AID 920, 2007; actives 0.35% (n = 200,000); NIH 3T3 STAT1-luciferase reporter, IFN-gamma, luminescence; inhibition, % at 5.5 µM;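 active = inhibition above a set limit, the mean inhibition across all tested compounds plus 3 SD, cut at about 34% in these data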;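 also: 0% = IFN-gamma with DMSO and 100% = IFN-gamma with 300 µM nifuroxazide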
STAT1 act: STAT1 signaling activators, primary screen, cell-based, HTS, luciferase reporter; NIH 3T3 STAT1-luciferase reporter, IFN-gamma, luminescence; 100% = IFN-gamma alone, no compound; activation (% of control), % at 5.5 µM; actives 2.6% (n = 200,000); AID 932, 2007;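 active = activation above the screen-wide mean activation plus 3 SD, cut at about 130% in these data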;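 also: raw ratio to IFN-gamma control signal so 100% means no change and 0% no light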
The depositor's hits bear a star; · = no result given.

SMILES	APP 5'UTR act	STAT3 blocker	NF-kB expr up	STAT3 act	STAT1 inh	STAT1 act
COc1cccc(Nc2c3c(nc4c(-c5ccccc5)c(C)nn24)CCC3)c1	4	15	0.74	90	6	94
O=c1c(=NNc2ccccc2Cl)c(=O)c2ccccc12	154*	27	0.93	85	-2	102
O=C1NC(c2ccc(Br)cc2)Nc2sc3c(c21)CCC3 (stereo unspecified)	19	12	1.4	94	-4	103
CCOC(=O)Cc1cc(=O)n2[nH]cc(-c3ccc(Cl)cc3)c2n1	-14	2	1.1	101	-3	100
Cc1cccc(C)c1Nc1nnc(SCc2nc3ccccc3s2)s1	129	-36	1.4	130	-27	124
Cc1ccc(C(=O)O/N=C(\N)c2nonc2N)cc1	13	0	1	96	-38	134*
c1ccc2nc(-c3nc4ccccc4o3)ccc2c1	115	80*	1.1	36	38*	64
C/C(CC(=O)Nc1cc(Cl)ccc1Cl)=N\NC(=O)c1ccccc1Br	-1	17	·	89	-5	102
COc1ccc(C(=O)Nc2ccc(N3CCN(C(=O)c4ccccc4)CC3)cc2)cc1[N+](=O)[O-]	3	30	1	80	2	97
COc1cccc(CC(=O)Nc2ccc(S(=O)(=O)Nc3nc(C)cc(C)n3)cc2)c1	19	-4	1.1	112	2	97
CNc1ccc(Oc2nc([N+](=O)[O-])nn2C)cc1	4	4	0.96	100	-8	105
Cc1cccc(OCC(=O)Nc2cccc(-c3nnc(-c4ccccc4)o3)c2)c1C	15	18	1.9	89	-32	130*
CC(=O)N(C)Cc1ccc(C(=O)CCl)cc1	-2	-3	3.8*	111	9	90
CC(=O)c1ccc(S(=O)(=O)N(Cc2cc3cc4c(cc3[nH]c2=O)OCCO4)CC2CCCO2)cc1 (stereo unspecified)	26	-5	1.6	109	-32	129*
COc1cc(SC)ccc1C(=O)Nc1ccc(C)cc1	184*	-25	6.6*	123	-52	146*
Cc1cccc(/C=N/NC(=O)c2cc3c(s2)-c2ccccc2CC3)c1	12	-8	1.1	112	-6	105
CN(C)/C=N/c1ncc(C(=O)c2ccccc2)s1	76	0	2.5	109	-32	129*
CCOC(=O)C1(Cc2cccc(F)c2)CCN(C(=O)c2cnccn2)CC1	6	5	1	101	-1	101
Cc1ncoc1C(=O)N1CCCC(C(=O)c2ccc(-c3ccccc3)cc2)C1 (stereo unspecified)	0	3	0.82	102	0	99
COc1ccc(-c2cc3nnc(-c4ccccc4)nc3s2)cc1	28	5	1.1	95	-37	135*
COc1cc(C2NC(=O)NC(c3ccccc3)=C2C(C)=O)c(Cl)cc1OCC(=O)O (stereo unspecified)	199*	-3	1.4	104	2	97
COC(=O)c1ccc(COC(=O)c2ccc(SC)cc2OC)cc1	29	-21	1.7	121	-39	135*
NC(=O)c1ccc(N=Nc2c(-c3ccccc3)[nH]n(-c3ccccc3)c2=O)cc1	-69	18	1.3	87	-3	102
N#Cc1cc2ccccc2nc1SCc1ccccn1	186*	-22	5.3*	124	-52	147*
Cc1cc(OCCCCNC(C)C)cc(C(C)C)c1	1	2	1.1	98	1	99
SMILES	APP 5'UTR act	STAT3 blocker	NF-kB expr up	STAT3 act	STAT1 inh	STAT1 act
CC(=O)NC(=O)c1ccc(-c2ccc(Cl)cc2)o1	7	22	1.4	84	-11	110
Cc1cc2nc(-c3ccc(SCC(=O)NC(C)C)nc3)[nH]c2cc1C	56	1	1.9	106	-30	128
CCc1cccc(NC(=O)Nc2cccs2)c1	43	1	1.7	103	-36	133*
COC(=O)c1ccc(CSC2=NCCS2)cc1	61	-12	1.9	110	-34	130*
O=C(COc1ccccc1[N+](=O)[O-])Nc1ccc2c(c1)OCO2	106	2	·	103	-54	150*
CCOC(=O)c1sc(NC(=O)COC(=O)Cn2cnc3ccccc32)c(C(=O)OCC)c1C	-1	8	2.1	98	-1	100
Cn1c(=NC(=O)CCl)sc2ccccc21	-25	21	0.13	85	8	92
CCn1c(CSc2nc3ccccc3s2)nc2ccccc21	-13	15	0.8	88	-10	106
O=C(CSc1nc2ccccc2c(=O)n1CCCO)NCc1ccccc1	13	7	0.79	100	4	97
O=c1oc2ccccc2cc1-c1csc(NN=C2CCCCC2)n1	63	16	1.9	92	-15	114
CC(=O)N1CCN(c2ccccc2NC(=O)COc2ccc(Cl)cc2Cl)CC1	-11	-35	0.54	133	-12	106
COC(=O)C1=C(NC(=O)c2ccc(C)c(C)c2)CCS1	12	-32	1.3	134*	-2	102
CN(C)S(=O)(=O)c1cccc(C(=O)Nc2ccccc2)c1	0	4	1.3	102	-8	106
CC(C)(C)c1ccc(OCC(O)CSc2ncn[nH]2)cc1 (stereo unspecified)	16	-10	1.6	108	-38	134*
COc1ccc2oc(=Nc3cc(F)ccc3F)c(C(N)=O)cc2c1	-13	26	1.1	80	-35	131*
Nc1nc(CN2CCCCCC2)nc(Nc2ccccc2)n1	10	0	0.74	104	2	98
Cc1ccc2nc(COc3ccc(Cl)cc3)cc(=O)n2c1	53	10	2.6	101	-41	136*
Cc1ccc(SCC(=O)Nc2ccc(-c3nc4ccccc4[nH]3)cc2)cc1	8	-1	1.4	101	-36	132*
O=C(c1cc(COc2c(F)cccc2F)on1)N1CCC(c2ccccc2Cl)C1 (stereo unspecified)	22	-7	1.9	112	-25	120
CCN(CC)C(=O)CSc1nc2cc3c(cc2c(=O)n1CCCCCC(=O)NCc1ccc(OC)cc1)OCO3	9	1	0.83	105	2	96
c1ccc(N2CCN(c3nc4cc5c(cc4s3)OCO5)CC2)cc1	80	41	3.8*	66	-50	146*
COc1ccccc1C(=O)NNC(=O)c1cccc(F)c1	129	10	2.3	94	-51	146*
O=C(CCCOc1ccc(Cl)cc1Cl)NN1CCOCC1	-6	1	1.1	103	0	100

Screening data from PubChem.
